A selection: hits, their analogues and other compounds. The true share with any hit is near 3.5%.
PAFAH2 inh: inhibitors of human PAFAH2; Q99487; recombinant PAFAH2, FP-rhodamine activity probe, fluorescence polarization; inhibition, % at 3.39 µM; hit rate 0.99% among 340,000; AID 492956;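 active = inhibition above the mean over all tested compounds plus 3 SD, cut at about 30% in these data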;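 also: inhibitors block probe labeling of enzyme so polarization drops; 0% = enzyme with DMSO and 100% = wells lacking PAFAH2 protein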
pPAFAH inh: inhibitors of human plasma PAF acetylhydrolase (pPAFAH). Q13093. recombinant pPAFAH, FP-rhodamine probe fluorescence polarization. inhibition, % at 3.39 µM. hit rate 1.5% among 330,000;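 active = inhibition above the mean inhibition across the screen plus 3 SD, cut at about 25% in these data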;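 also: inhibitors block binding of the rhodamine activity-based probe so polarization drops; 0% = enzyme with DMSO and 100% = wells lacking pPAFAH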
Target sequence (Q13093 whole entry, looked up): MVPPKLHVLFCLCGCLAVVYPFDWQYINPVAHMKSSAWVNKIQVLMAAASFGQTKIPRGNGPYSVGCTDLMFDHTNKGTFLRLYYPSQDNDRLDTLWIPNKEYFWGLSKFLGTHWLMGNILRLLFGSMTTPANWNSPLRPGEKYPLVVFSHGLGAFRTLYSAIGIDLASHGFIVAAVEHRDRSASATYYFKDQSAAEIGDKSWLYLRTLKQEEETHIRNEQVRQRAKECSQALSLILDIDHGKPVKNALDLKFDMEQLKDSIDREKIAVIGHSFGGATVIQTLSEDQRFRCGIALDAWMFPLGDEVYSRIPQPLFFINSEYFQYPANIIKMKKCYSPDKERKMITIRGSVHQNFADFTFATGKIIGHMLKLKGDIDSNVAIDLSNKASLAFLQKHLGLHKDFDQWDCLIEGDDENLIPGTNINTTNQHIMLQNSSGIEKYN
PREPL inhibitor: inhibitors of human prolyl oligopeptidase-like enzyme PREPL | Q4J6C6 | recombinant PREPL, fluorescence polarization activity-based probe | inhibition, % at 5.96 µM | hit rate 0.68% among 320,000 | AID 2751;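 also: 0% = enzyme with DMSO and 100% = wells lacking enzyme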
PAFAH1B3 inh: PAFAH1B3 (human) inhibition; inhibition, % at 3.39 µM; hit rate 0.28% among 340,000; recombinant PAFAH1B3, FP-rhodamine probe, fluorescence polarization; Q15102;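 active = inhibition above the screen-wide average of all tested compounds plus 3 SD, cut at about 25% in these data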;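 also: 0% = enzyme with DMSO only and 100% = wells lacking PAFAH1B3 protein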
Apaf-1 inh: blocks human Apaf-1 apoptosome activity. reconstituted apoptosome caspase-3 activity, DEVD-Rh110 fluorescence. inhibition, % at 20 µM. hit rate 0.71% among 330,000; active = inhibition of at least 40% at 20 µM;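 also: plate controls were DMSO wells for no effect and DEVD-CHO caspase inhibitor wells for full effect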
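Material: cell-free apoptosome with Apaf-1, procaspase-3 and caspase-9; Buffer or medium: Hepes pH 7.5 with detergent and BSA; Reagent: cytochrome c trigger plus (Z-DEVD)2-Rh110 caspase-3 substrate; Times: compound with Apaf-1, dATP, procaspase-3 30 min, then 50 min reaction, room temperature; Technique: Rh110 fluorescence intensity.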
PAFAH1B2 FP inh: inhibitors of human PAFAH1B2 | P68402 | recombinant PAFAH1B2, FP-rhodamine activity probe, fluorescence polarization | inhibition, % at 3.39 µM | hit rate 1.2% among 340,000 | AID 492953;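 active = inhibition above the mean of all tested compounds plus 3 SD, cut at about 24% in these data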;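 also: 0% = enzyme with DMSO and 100% = wells lacking PAFAH1B2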
Target sequence (P68402 whole entry, looked up): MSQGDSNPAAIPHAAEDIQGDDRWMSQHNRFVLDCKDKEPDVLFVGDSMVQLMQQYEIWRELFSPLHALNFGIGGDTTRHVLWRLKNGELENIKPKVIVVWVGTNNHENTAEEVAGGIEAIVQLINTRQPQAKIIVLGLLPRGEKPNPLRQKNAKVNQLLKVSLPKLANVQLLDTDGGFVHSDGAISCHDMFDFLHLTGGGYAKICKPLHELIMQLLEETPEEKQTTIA
PREPL inh cf: human PREPL inhibition, confirmation; shares compounds with PREPL inhibitor; inhibition, % at 5.96 µM; hit rate 67% among 2,000; recombinant PREPL, fluorescence polarization activity probe; AID 2803;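 also: 0% = protein with DMSO and 100% = wells lacking protein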
pPAFAH confirm: confirmation of human plasma PAF acetylhydrolase (pPAFAH) inhibitors. recombinant pPAFAH, FP-Rh probe fluorescence polarization. inhibition, % at 3.39 µM. hit rate 72% among 2,300. shares compounds with pPAFAH inh;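 active = mean inhibition of the triplicate above the hit cutoff set for the earlier primary screen, cut at about 25% in these data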;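 also: 0% = enzyme with DMSO and 100% = wells lacking pPAFAH enzyme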
Apaf-1 inh conf: Apaf-1 inhibition, single-dose confirmed; shares compounds with Apaf-1 inh; reconstituted apoptosome, caspase-3 DEVD-Rh110 fluorescence; inhibition, % at 20 µM; hit rate 25% among 1,800;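 active = mean inhibition of at least 40% at 20 µM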;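 also: plate controls were DMSO wells for no effect and DEVD-CHO caspase inhibitor control wells for full effect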
Rh110 quench: counter-screen for Apaf-1 inhibitors: fluorescence interference; shares compounds with Apaf-1 inh; Rh110 fluorescence interference, quenched caspase reaction; activation (fluorescence interference), % at 20 µM; 1,800 tested, under 10 active; AID 504615;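 active = signal rise of 40% or more at 20 µM, treated as a fluorescence artifact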
Fluor interf inh: shows fluorescence interference in the Apaf-1 inhibitor assay format; shares compounds with Apaf-1 inh; fluorescence interference counterscreen, Apaf-1 assay format; IC50, µM; 460 tested, under 10 active; AID 588538; call rule not given here
Active calls of the source: *; x = not tested or not shown. Rule as the data show it, unless noted: active = inhibition above about 43%; inactive = the rest.

SMILES	PAFAH2 inh	pPAFAH inh	PREPL inhibitor	PAFAH1B3 inh	Apaf-1 inh	PAFAH1B2 FP inh	PREPL inh cf	Apaf-1 inh conf	Rh110 quench	others
CCC[C@@H](CN1CCC[C@H]1CN1C(N)=NC[C@H]1CC(C)C)N1C[C@@H](Cc2ccccc2)N(CCCC2CCCC2)C1=N	2	-2	49*	11	59*	3	41	15	9
CCCCCc1cc(=O)oc2c(C(CCN3CCCC3)c3ccc(N(C)C)cc3)c(OC)cc(OC)c12 (centres undefined)	-2	6	50*	-7	45*	-2	49*	37	13
Cc1nnc(N/N=C/c2cccc(OCc3ccc(Cl)c(Cl)c3)c2)n1N	10	7	73*	6	77*	1	65*	16	5
CC1CCc2c(sc(NC(=O)/C=C/c3cccs3)c2C(=O)O)C1 (centres undefined)	14	20	1	3	-3	14	x	x	x
CCC[C@@H](CN1CCC[C@H]1CN1C(N)=NC[C@H]1CC(C)C)N1C[C@@H]([C@H](C)CC)N(CCc2ccc(Cl)c(Cl)c2)C1=N	4	-3	52*	10	64*	0	40	14	5
CCC[C@@H](CN1CCC[C@H]1CN1C(N)=NC[C@@H]1Cc1ccccc1)N1C[C@@H]([C@H](C)CC)N(CCCC2CCCC2)C1=N	1	22	54*	5	77*	10	52*	32	9
CCN1/C(=C/c2ccc3ccccc3[n+]2CC)C=Cc2ccccc21	-49	-13	47*	-27	41*	-27	49*	18	20
CC(=O)NCCC(=O)Nc1nc2ccc(Oc3ccccc3)cc2s1	-2	12	7	5	17	2	x	x	x
CC(=O)Nc1ccc(NC(=O)COC(=O)c2n[nH]c3ccccc23)cc1	-1	-1	-3	5	-3	-2	x	x	x
COc1cccc(/C=N/Nc2ccc([N+](=O)[O-])cc2)c1O	0	6	26	8	13	-4	x	x	x
CCN1CCN(S(=O)(=O)c2ccc(Cl)c(C(=O)N(C)Cc3cccc(Cl)c3Cl)c2)CC1	8	2	55*	6	43*	0	42	30	-1
CCCCCCCCCCCCCCCC[n+]1cccc(C(=O)N(CC)CC)c1	-5	32*	50*	2	74*	3	51*	72*	20	Fluor interf inh=>100
Cc1ccc2nc(SCC(=O)Nc3nonc3C)[nH]c2c1	4	-4	-2	4	4	2	x	x	x
O=C(COc1ccc(/C=C2/NC(=O)NC2=O)cc1)Nc1ccc(F)cc1	6	-4	15	-2	5	1	x	x	x
CC(C)c1ccc(N(CC(=O)NCc2ccco2)C(=O)CCC(=O)Nc2nccs2)cc1	-15	8	-7	5	16	1	x	x	x
C#CCOCCOCCOCCNc1nc(N2CCN(C(=O)CCCCCCCCCCNC(=O)[C@H](CCCCN)n3cc(C)nn3)CC2)nc(N2CCN(C(=O)CCCCCCCCCCNC(=O)[C@H](CCCN=C(N)N)n3cc(C[C@@H](C)CC)nn3)CC2)n1	x	4	47*	x	75*	x	56*	57*	4	Fluor interf inh=>100
CN1CCCC1CCNc1ccc2sc3ccccc3c(=O)c2c1 (centres undefined)	4	-3	51*	2	44*	-1	48*	20	6
CC[C@@H](C)[C@@H]1CN([C@@H](CN2CCC[C@H]2CN2C(N)=NC[C@H]2CC(C)C)C(C)C)C(=N)N1CCc1ccc(Cl)c(Cl)c1	10	-3	47*	5	63*	2	48*	23	14
CC[C@@H](C)[C@@H]1CN([C@@H](C)CN2CCC[C@H]2CN2C(N)=NC[C@H]2CC(C)C)C(=N)N1CCc1ccc(Cl)c(Cl)c1	7	2	53*	7	52*	4	41	2	3
O=C(Cc1cccc(NC(=O)C2CCCN(C(=O)C3CCCCC3)C2)c1)Nc1ccc(C(=O)N2CCOCC2)cc1 (centres undefined)	-7	x	x	2	x	3	x	x	x
CCN(CC(=O)Nc1ccc(NC(C)=O)cc1)C(=O)c1ccc(C(=O)c2ccccc2)cc1	0	5	20	2	9	-4	x	x	x
N#C/C(=C\c1c(Cl)cccc1Cl)c1nc2ccccc2[nH]1	1	-2	18	0	13	0	x	x	x
O=C1c2ccccc2-c2onc3ccc(NCc4ccco4)c1c23	121*	82*	82*	104*	69*	105*	106*	30	-50	pPAFAH confirm=104*
CCOc1ccc2nc3cc(NCc4ccc(OC)cc4)ccc3c(N)c2c1	12	38*	102*	18	96*	5	79*	82*	-4	pPAFAH confirm=11;Fluor interf inh=>100
CCN(C(=O)COC(=O)/C=C/c1c(C)nn(-c2ccccc2)c1C)C1CCS(=O)(=O)C1 (centres undefined)	-4	-4	-5	2	1	1	x	x	x
CCCCn1c(N)c(N(C(=O)CSc2nnnn2-c2ccccc2)C2CCCC2)c(=O)[nH]c1=O	1	-3	11	1	3	-1	x	x	x
C#CCOCCOCCOCCNc1nc(N2CCN(C(=O)CCCCCCCCCCNC(=O)[C@@H](CCSC)n3cc(CCO)nn3)CC2)nc(N2CCN(C(=O)CCCCCCCCCCNC(=O)[C@H](CO)n3cc(CCCCCN)nn3)CC2)n1	-6	3	48*	6	71*	3	49*	40*	2	Fluor interf inh=>100
Cc1ccc(NC(=O)CN2C(=O)NC(C)(c3ccccc3)C2=O)c(C)c1 (centres undefined)	8	1	0	3	8	-3	x	x	x

Assay outcomes from PubChem BioAssay.
